Data taken from ChEMBL document CHEMBL4715825, “Synthesis and biological evaluations of marine oxohexadecenoic acids: PPARα/γ dual agonism and anti-diabetic target gene effects” (Eur J Med Chem, 2018).
The source made the active and inactive calls. No cut-off for these calls is given here.

Columns and labels:
[1] = target: T1, Retinoic acid receptor RXR-alpha (Homo sapiens) (UniProt P19793); assay: Agonist activity at recombinant human RXRalpha LBD (202 to 462 residues) expressed in African green monkey COS-1 cells at 25 to 50 uM incubated for 18 hrs by luciferase reporter gene assay; type: cell-based; conditions: dose 25-50 µM
T1 sequence (whole entry): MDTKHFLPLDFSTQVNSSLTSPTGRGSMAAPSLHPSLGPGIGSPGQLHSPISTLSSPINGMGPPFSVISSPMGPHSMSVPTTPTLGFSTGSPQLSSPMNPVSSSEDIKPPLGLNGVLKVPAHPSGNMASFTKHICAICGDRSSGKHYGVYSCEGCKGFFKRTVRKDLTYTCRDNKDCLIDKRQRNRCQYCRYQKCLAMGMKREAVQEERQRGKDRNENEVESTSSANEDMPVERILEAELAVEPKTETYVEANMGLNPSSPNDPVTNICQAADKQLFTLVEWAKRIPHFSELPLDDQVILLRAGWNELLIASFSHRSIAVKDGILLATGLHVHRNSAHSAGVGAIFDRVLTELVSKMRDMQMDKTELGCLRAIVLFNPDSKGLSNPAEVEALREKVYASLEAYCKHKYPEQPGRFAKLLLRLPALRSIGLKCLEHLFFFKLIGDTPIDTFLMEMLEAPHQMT
In short: (§1)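 Transient Gal4 one-hybrid assay in COS-1 cells (7×10^4 per well), transfected 24 h after seeding. Plasmids were Gal4-DBD fused to the human nuclear receptor LBD, a 5×UAS-SV40 luciferase reporter and pRL-CMV Renilla control. Ligand in DMSO (final 0.1%) was added 5 h post-transfection. Dual-luciferase activity was read after 18 h, expressed as RLU, from three biological replicates in quadruplicate.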

[2] = Cytotoxicity against African green monkey COS-1 cells assessed as cell viability at EC50 concentration for PPAR activation assay by XTT assay; type: cell-based; conditions: chlorocebus aethiops, read-out: Activity
In short: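 Run on COS-1 cells treated in parallel with the Gal4-LBD PPAR reporter assays. Metabolic NAD(P)H flux was measured by kit XTT assay per the maker's protocol. Absorbance was read at 450/690 nm.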

[3] = target: T2, Peroxisome proliferator-activated receptor gamma (Homo sapiens, UniProt P37231); assay: Agonist activity at recombinant human PPARgamma LBD (205 to 505 residues) expressed in African green monkey COS-1 cells incubated for 18 hrs by luciferase reporter gene assay; type: cell-based; in short: as §1
T2 sequence (P37231 whole entry): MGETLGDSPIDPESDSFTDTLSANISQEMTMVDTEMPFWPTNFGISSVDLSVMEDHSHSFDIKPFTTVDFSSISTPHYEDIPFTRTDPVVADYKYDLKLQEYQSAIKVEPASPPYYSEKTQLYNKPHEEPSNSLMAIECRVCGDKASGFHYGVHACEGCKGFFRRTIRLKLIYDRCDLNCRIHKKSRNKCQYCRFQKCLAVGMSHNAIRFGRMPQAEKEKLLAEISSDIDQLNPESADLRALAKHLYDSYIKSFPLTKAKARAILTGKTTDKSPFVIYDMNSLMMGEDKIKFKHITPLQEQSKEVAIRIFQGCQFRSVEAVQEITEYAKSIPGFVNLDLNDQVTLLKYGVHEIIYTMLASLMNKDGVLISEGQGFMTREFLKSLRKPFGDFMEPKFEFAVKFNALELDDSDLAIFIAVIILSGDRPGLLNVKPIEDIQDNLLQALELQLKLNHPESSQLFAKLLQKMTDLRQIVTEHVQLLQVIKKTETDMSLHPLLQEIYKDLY

SGBS [4] = assay: Effect on diabetic complication pathway in 8 day differentiated human SGBS cells assessed as downregulation of TNF signalling genes at 25 uM incubated for 8 days by Illumina sequencing method; type: functional, cell-based
In short: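 SGBS cells were differentiated 4 days in Quickdiff supplemented with compound:BSA or rosiglitazone, then 4 days in 3FC. Total RNA was extracted, and strand-specific TruSeq libraries were sequenced on NextSeq 500 (2×75 bp paired-end). Reads were aligned to hg19 with Tophat/Bowtie and counted as RPKM by Cufflinks. Values are log2 fold over day 0 cells, grouped into KEGG gene sets (n = 2-4).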

SGBS [5] = assay: Induction of adipogenesis in 8 day differentiated human SGBS cells assessed as upregulation of steroid biosynthesis genes at 25 uM incubated for 8 days by Illumina sequencing method; type: functional, cell-based
In short: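 SGBS cells were differentiated for 8 days: Quickdiff for days 0-4 with 2 µM rosiglitazone or 25 µM oxo-fatty acid:BSA, then 3FC. Total RNA was extracted (RIN 9.80-10.00) and strand-specific TruSeq libraries were sequenced on NextSeq 500 (2×75 bp paired-end). Reads were aligned to hg19 and quantified as RPKM. Data were expressed as log2 fold over day-0 cells (n = 2-4) and grouped into KEGG gene sets.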

SGBS [6] = assay: Induction of adipogenesis in 8 day differentiated human SGBS cells assessed as increase in PLIN1 mRNA expression at 25 uM measured upto 12 days by qRT-PCR analysis; type: functional, cell-based; conditions: time day <=12
In short: (§2)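 SGBS cells were grown to confluence (day 0). Quickdiff medium was supplemented with compound or rosiglitazone for 4 days, followed by 3FC medium. DMSO or DMSO:BSA served as control. RNA was harvested on days 0, 4, 8 and 12, and expression was measured by SYBR-green qPCR. Data are mean ± SEM of at least three biological replicates in duplicate.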

SGBS [7] = assay: Induction of adipogenesis in 8 day differentiated human SGBS cells assessed as increase in PPARG mRNA expression at 25 uM measured upto 12 days by qRT-PCR analysis; type: functional, cell-based; conditions: time day <=12; in short: as §2
[8] = target: T3, Peroxisome proliferator-activated receptor alpha (Homo sapiens) (UniProt Q07869); assay: Agonist activity at recombinant human PPARalpha LBD (168 to 468 residues) expressed in African green monkey COS-1 cells at 25 to 50 uM incubated for 18 hrs by luciferase reporter gene assay; type: cell-based; conditions: filed as agonist, dose 25-50 µM; in short: as §1
T3 sequence (whole entry): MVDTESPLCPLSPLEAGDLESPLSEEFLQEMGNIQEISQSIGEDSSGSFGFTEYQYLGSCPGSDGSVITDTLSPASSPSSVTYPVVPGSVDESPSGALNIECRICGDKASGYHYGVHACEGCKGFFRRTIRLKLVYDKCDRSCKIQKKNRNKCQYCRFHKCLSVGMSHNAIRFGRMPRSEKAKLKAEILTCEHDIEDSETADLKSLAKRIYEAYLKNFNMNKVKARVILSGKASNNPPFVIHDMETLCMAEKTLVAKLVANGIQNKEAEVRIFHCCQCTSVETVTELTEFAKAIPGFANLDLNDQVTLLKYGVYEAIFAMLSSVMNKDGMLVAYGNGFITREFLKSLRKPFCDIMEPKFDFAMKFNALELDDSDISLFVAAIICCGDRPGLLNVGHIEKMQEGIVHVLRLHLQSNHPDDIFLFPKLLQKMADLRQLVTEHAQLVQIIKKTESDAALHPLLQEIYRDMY

[9] = target: T4, Peroxisome proliferator-activated receptor gamma (Homo sapiens) (UniProt P37231); assay: Agonist activity at human PPARgamma in 8 day differentiated human SGBS cells assessed as increase in leptin gene expression at 25 uM incubated for 24 hrs by SYBR-green based qPCR analysis; type: cell-based; conditions: filed as agonist
T4 sequence (whole entry): T2 sequence (P37231 whole entry)

SMILES | Activity [1] | viability [2] [%] | EC50 [3] [µM] | Activity (SGBS [4]) | Activity (SGBS [5]) | Activity (SGBS [6]) | Activity (SGBS [7]) | Activity [8] | Activity [9]
CCCCCCCC(=O)/C=C/CCCCCC(=O)O | inactive | > 90 | 10 | Active | Active | Active | Active | Active | Active
CCCCC/C=C/C(=O)CCCCCCCC(=O)O | inactive | > 90 | 8.5 | Active | Active | Active | Active | Active | Active
